Screening data: PubChem BioAssay, several laboratories
Most compounds without a hit are left out; they make up all but 7.2% or so of the library.
DAT uptake mod = changed human dopamine transporter uptake under cocaine IC80; Q01959; LLC-PK1 hDAT cells, [14C]-dopamine uptake with cocaine IC80; actives deviate in either direction; B-score at 10 µM; 110,000 compounds, 1.3% hits; AID 449768;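 active means Z score or B-score, a plate-position-corrected score, falls beyond the plate's 99.7% confidence bounds, in either direction; inactive means both scores lie inside the 99.7% bounds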;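 further: scored against the spread of the other compound wells on the same plate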
Target sequence (Q01959 whole entry, looked up): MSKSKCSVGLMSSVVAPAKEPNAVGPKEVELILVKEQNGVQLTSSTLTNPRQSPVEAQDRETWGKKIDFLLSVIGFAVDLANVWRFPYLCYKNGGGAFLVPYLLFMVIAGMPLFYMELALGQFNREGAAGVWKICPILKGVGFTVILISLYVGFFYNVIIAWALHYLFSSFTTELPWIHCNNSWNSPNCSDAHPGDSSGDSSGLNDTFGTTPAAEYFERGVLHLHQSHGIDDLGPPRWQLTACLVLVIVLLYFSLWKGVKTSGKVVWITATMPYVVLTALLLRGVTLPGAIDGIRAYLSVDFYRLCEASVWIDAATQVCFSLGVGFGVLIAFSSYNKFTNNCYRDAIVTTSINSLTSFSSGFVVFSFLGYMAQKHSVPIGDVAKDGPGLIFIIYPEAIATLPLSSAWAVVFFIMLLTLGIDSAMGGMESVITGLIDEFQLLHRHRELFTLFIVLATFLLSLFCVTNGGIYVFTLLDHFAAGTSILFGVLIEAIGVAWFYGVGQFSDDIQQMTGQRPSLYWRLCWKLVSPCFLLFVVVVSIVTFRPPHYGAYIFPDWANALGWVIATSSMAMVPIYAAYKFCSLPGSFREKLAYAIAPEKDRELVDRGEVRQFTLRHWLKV
M1 antagonist = M1 muscarinic receptor (rat) antagonism; B-score at 10 µM; 64,000 compounds, 3.4% hits; AID 628; CHO-M1 cells, Fluo-4 calcium, ACh EC80 antagonist mode; hits give low values; P08482;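 active means calcium fluorescence response, raw or row-and-column corrected B-score, differing from the plate sample mean either way at a set confidence level, mostly lower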
D1 mod = allosteric modulators of human D1 dopamine receptor. HEK293 D1, CRE-luciferase, dopamine EC30 potentiation; actives deviate in either direction. B-score at 10 µM. 58,000 compounds, 5.9% hits. AID 641;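 active means luminescence count or its row- and column-corrected plate score outside the 99.7% band of the plate's sample wells, on either side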
M1 agonist = agonists of M1 muscarinic receptor; B-score at 10 µM; AID 626; CHO-M1 cells, Fluo-4 calcium fluorescence, agonist mode; hits give high values; 64,000 compounds, 3% hits;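 active means fluorescence rise, raw or as B-score row- and column-corrected plate score, outside the 99.7% band of its plate's samples, either direction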
HEK293 NFkB inh = inhibitors of the PMA/ionomycin-induced NF-kB reporter in HEK293 cells | HEK-293 NF-kB luciferase reporter, luminescence | 62,000 compounds, 0.21% hits | inhibition, % at 3 µM;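 active means inhibition above the mean of all tested compounds plus 3 SD, cut at about 40% in these data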;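 further: 0% = stimulated DMSO wells and 100% = 10 µM reference inhibitor 5653914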
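Reagent: PMA plus ionomycin mix as NF-kB-activating stimulus. Assay system: NF-kB luciferase reporter HEK-293 cells. Technique: luminescence from luciferase substrate reagent. Incubation: 1 h compound pre-incubation, 16 h PMA/ionomycin at 37 °C. Benchmarks: DMSO only as uninhibited control, 10 µM reference inhibitor as full inhibition. Repeats: tested once.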
BAP1 inh = inhibitors of human BAP1 deubiquitinase; Q92560; recombinant BAP1, Ub-AMC hydrolysis fluorescence kinetic; hits give low values; calls only at 20 µM; 72,000 compounds, 0.48% hits;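 active means activity remaining at or below 50% of control, provided the compound also passes the data quality filters; inactive means the rest, including low values that fail the filters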;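 further: 100% = DMSO wells rate and 0% = substrate alone blank rate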
M1 antag conf = confirmation of rat M1 muscarinic receptor antagonists; shares compounds with M1 antagonist; CHO-M1 cells, Fluo-4 calcium, ACh EC80 antagonism; hits give low values; calcium response (max-min fluorescence) at 10 µM; 1,700 compounds, 43% hits; AID 677;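 active means calcium response below the same-plate mean of wells given acetylcholine alone at its 80%-effect dose, minus 3 SD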;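 further: raw fluorescence intensity difference in arbitrary instrument units and not normalized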
mGluR4 antag = mGluR4 (human) activity, M1 antagonist secondary assay | fluorescence response (max-min) at 10 µM | shares compounds with M1 antagonist | 1,700 compounds, 0.9% hits | CHO-mGluR4 calcium flux, Fluo-4 fluorescence, glutamate EC80; hits give low values | AID 678;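 active means fluorescence response below the plate's average for near-maximal glutamate wells, less 3 SD of those wells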;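 further: raw unnormalized fluorescence span taken in the window right after glutamate addition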
* hit, by the source's call; i = inactive; x = not tested or not shown.

SMILES | DAT uptake mod | M1 antagonist | D1 mod | M1 agonist | HEK293 NFkB inh | BAP1 inh | M1 antag conf | mGluR4 antag
CCOCCCn1c(=S)[nH]c2cc(C(=O)NCCN(CC)CC)ccc2c1=O | -0.0061 | -8.8* | 0.12 | 0.12 | 13 | i | 538 | 204
COc1cc(OC)c(NC(=O)CCNC(=O)Cn2ccc3ccccc3c2=O)cc1Cl | -0.94 | x | x | x | x | x | x | x
CC(NC(=O)Nc1nnc(C(F)(F)F)s1)(C(F)(F)F)C(F)(F)F | -0.039 | -1.3* | -3.6 | 4.1 | x | i | 513* | 290
Cc1cc(C(=O)CSc2nncs2)c(C)n1-c1c(C)n(C)n(-c2ccccc2)c1=O | -0.052 | -9.1* | 0.0048 | -2.4 | 7 | i | 215* | 195
CN(C)c1ccc(/C=[N+](\[O-])C2SC(=S)N(C)C2(C)C)cc1 (centres undefined) | -0.48 | 0.81 | -0.57 | -0.65 | 16 | i | x | x
O=C(NCc1cccnc1)NC1(C(F)(F)F)Oc2ccc(Cl)cc2O1 (centres undefined) | -7.4* | -1.6* | x | -0.1 | 16 | i | 410* | 246
O=S(=O)(Nc1nc2ccccc2[nH]1)c1ccccc1 | -0.05 | -5.1* | 0.061 | 0.01 | 32 | i | 394* | 246
CCCCNC(=O)c1ccc2c(=O)n(CCCOCC)c(=S)[nH]c2c1 | -0.3 | x | x | x | x | x | x | x
COCCNc1nc(SCC(=O)N2CCN(c3ccccc3OC)CC2)nc2ccccc12 | x | -3.4* | 0.2 | 6.2 | 20 | i | 503* | 222
CC1CCCN(C(=O)COC(=O)c2n[nH]c3ccccc23)C1 (centres undefined) | -0.26 | -9.6* | 0.34 | 0.16 | -11 | i | 670 | 241
N/C(=N\OC(=O)c1ccc(Cl)cc1)c1ccc(Cl)cc1 | 0.13 | x | x | x | x | x | x | x
CN1CCC(N(C)CC(=O)Nc2cccc(Oc3ccccc3)c2)CC1 | -1.5 | -2.8* | -0.53 | 0.28 | 8 | i | 454* | 236
CCOC(=O)c1ccc(NC(=O)CCC(=O)OC)cc1 | -1.5 | -0.6 | 0.33 | -1.8 | 1 | i | x | x
O=C(Nc1nnc(Cc2ccc(F)cc2)s1)c1cccs1 | x | x | x | x | x | i | x | x
CC1(C)CC(=O)C2=C(C1)Nc1cc3c(cc1C2c1ccc(F)cc1)OCO3 (centres undefined) | -0.2 | x | x | x | x | x | x | x
CC(C)OC(=O)c1cccc(C(=O)Nc2ccc(I)cc2)n1 | x | x | x | x | x | i | x | x
CCOC(=O)c1ccc(CC(=O)c2ccc(O)cc2O)o1 | -0.73 | x | x | x | x | x | x | x
O=C1CC(c2cccc([N+](=O)[O-])c2)Sc2nc3ccccc3n21 (centres undefined) | x | x | x | x | x | i | x | x
O=C(Nc1ccc2c(c1)OCO2)c1ccc(COc2ccc3c(c2)CCC3)o1 | 0.047 | -1.9* | 0.36 | -0.66 | -41 | x | 647 | 232
CCCCC(=O)Nc1c2c(nn1-c1ccc(C)cc1)CSC2 | x | x | x | x | x | i | x | x
COC(=O)C1=C(C)NC2=C(C(=O)CCC2)C1c1ccccc1OC (centres undefined) | x | x | x | x | x | i | x | x
Cc1ccc(Cn2c(SCCN3CCCCC3)nc3c2c(=O)n(C)c(=O)n3C)cc1 | 1.2 | -3.9* | 1.2 | -2 | 10 | i | 267* | 247
O=C(Nc1ccccc1NC(=O)c1ccccc1)c1ccccc1 | x | x | x | x | x | i | x | x
Cc1cc(C(=O)CSc2nnnn2-c2ccccc2)c(C)n1CCc1ccccc1 | -0.024 | x | x | x | x | x | x | x
CCC(Sc1ncnc2c1nnn2-c1ccc(F)cc1)C(=O)OC (centres undefined) | -0.42 | -2.8* | 3 | -0.13 | -7 | i | 640 | 243
SMILES | DAT uptake mod | M1 antagonist | D1 mod | M1 agonist | HEK293 NFkB inh | BAP1 inh | M1 antag conf | mGluR4 antag
C=CCn1c(NCc2ccc(N(C)C)cc2)nc2ccccc21 | 1.3 | -2.3* | -0.57 | -0.97 | 12 | x | 584 | 220
CC(NC(=O)c1nn2c(c1Cl)NC(c1ccc(Cl)cc1)CC2C(F)(F)F)c1ccccc1 (centres undefined) | x | x | x | x | x | i | x | x
O=C(CSc1ncnc2sc3c(c12)CCCCC3)NCc1ccco1 | -0.53 | 0.11 | 4.3 | 0.14 | -1 | i | x | x
CCN(CC)CCNC(=O)c1sc2nc(-c3ccccc3)cn2c1C | x | -0.79* | x | 0.028 | 21 | i | 345* | 212
CCCCNC(=O)c1ccccc1C(=O)NCCCC | -0.28 | -3.9* | -0.61 | -0.17 | 6 | i | 660 | 227
Cc1ccc(C(C)(C)C)c(OCC(=O)Nc2ccc(C(=O)O)cc2)c1 | x | x | x | x | x | i | x | x
O=C(NC1CCN(Cc2ccccc2)CC1)C1CCCN(c2nnc(-n3cccc3)s2)C1 (centres undefined) | -0.44 | -3.3* | -0.53 | -0.65 | 1 | i | 260* | 194
Cn1c(=O)c2c(nc(SCc3cccnc3)n2Cc2ccc(F)cc2)n(C)c1=O | 1.5 | -1.4 | 0.025 | -0.016 | 2 | i | x | x
Cc1ccc(N2C(N)=C(C#N)C(c3ccsc3)C3=C2CC(C)(C)CC3=O)cc1 (centres undefined) | 0.39 | x | x | x | x | x | x | x
OCCn1c(-c2ccc(Cl)cc2)cn2c3ccccc3nc12 | x | x | x | x | x | i | x | x
CCN1CCN(c2nc3c(c(=O)n(C)c(=O)n3C)n2CCSc2ncccn2)CC1 | 0.01 | -0.42 | 0.2 | -0.2 | 14 | i | x | x
COc1cc(C(=O)N2CCN(c3cccc(C)c3C)CC2)cc(OC)c1OC | -0.46 | 1.5 | 1.7 | 0.067 | 35 | i | x | x
CSc1nc(SCC(N)=O)c2c3c(sc2n1)CN(C)CC3 | 0.42 | -5.1* | x | -0.85 | 16 | x | 361* | 253
Cc1ccc(NC(=O)c2ccco2)c(NC(=O)c2cccs2)c1 | 1.7 | -3.9* | 0.064 | 0.068 | 13 | i | 534 | 206
CC(C)C[C@H](NC(=O)OC(C)(C)C)c1nnc(SCC(=O)Nc2ccc(Br)cc2)o1 | -1.1 | -3.1* | 0.45 | 0.019 | 5 | i | 555 | 182
CCC1CCCCN1CCNC(=O)C1CCN(S(=O)(=O)c2c(C)noc2C)CC1 (centres undefined) | 0.56 | -12* | x | 0.076 | 18 | i | 385* | 179
Cc1nc(NCc2ccco2)[nH]c(=O)c1CCC(C)C | 0.79 | -2.4* | 0.38 | 0.95 | 0 | i | 619 | 289
CN1C(=O)C2ON(c3ccccc3)C(c3cccs3)C2C1=O (centres undefined) | -1.3 | -2.7* | -1.4 | -0.021 | -12 | i | 575 | 224
COCc1cc(C)nc(SCC(=O)Nc2cccc3cccnc23)c1C#N | 0.82 | -3.9* | 0.66 | 0.42 | 0 | i | 643 | 215
